# Experiments:
# [1] = target: Sigma non-opioid intracellular receptor 1 (Rattus norvegicus, UniProt Q9R0C9); assay: Displacement of (+)-[3H]pentazocine from sigma 1 receptor in rat brain membranes by competitive binding assay; format: cell membranes
# Summary of the method: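 Sigma-1 competition binding used rat brain membranes as receptor material with (+)-[3H]pentazocine as radioligand. Ki was derived by Cheng–Prusoff from at least three independent experiments, each in triplicate, and is reported as mean ± SD.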
# [2] = Displacement of [3H]ditolylguanidine from sigma 2 receptor in rat liver membrane by competitive binding assay; format: cell membranes
# Summary of the method: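 Sigma-2 competition binding used rat liver membranes with [3H]ditolylguanidine as radioligand. 10 µM dextrallorphan was present to mask sigma-1 sites. Ki was derived by Cheng–Prusoff from at least three independent experiments, each in triplicate, and is reported as mean ± SD.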
# Chain of Sigma non-opioid intracellular receptor 1 (Q9R0C9 whole entry): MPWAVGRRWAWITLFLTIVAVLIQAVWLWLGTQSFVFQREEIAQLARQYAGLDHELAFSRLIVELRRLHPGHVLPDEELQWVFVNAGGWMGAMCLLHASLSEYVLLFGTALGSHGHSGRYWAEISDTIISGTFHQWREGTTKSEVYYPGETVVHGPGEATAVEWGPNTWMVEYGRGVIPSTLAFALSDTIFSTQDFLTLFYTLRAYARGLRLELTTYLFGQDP
smiles,measurement,setting,value
Fc1ccc(CN2CCN(Cc3ccc4c(c3)OCO4)CC2)cc1,Ki,[1],0.85 nM
same,Ki,[2],52.2 nM
